Assay outcomes: PubChem BioAssay, several laboratories
aDG glyco act: increases alpha dystroglycan glycosylation. AID 624168. Pro5-aDG cells, alpha-DG glycosylation AlphaScreen (IIH6); 0% Pro5, 100% B10-LARGE cell signal. activation, % at 10 µM. hit rate 0.22% among 360,000;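 active means activation of at least 8% versus controls, or a plate z-score of at least 8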;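 further: Pro5 are CHO cells carrying HIG-tagged alpha-DG that lacks glycosylation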
ADAM17 inh: inhibitors of human ADAM17. recombinant ADAM17, EDANS/DABCYL FRET peptide cleavage. inhibition, % at 6.95 µM. P78536. hit rate 0.83% among 370,000. AID 720648;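 active means inhibition above the mean of compounds lying between control limits plus 3 SD, set per campaign, cut at about 8.5% in these data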;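 further: 0% = DMSO-only wells as the low control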
V-ATPase pH: yeast V-ATPase proton transport regulation by pHLuorin. AID 504577. hit rate 0.37% among 350,000. S. cerevisiae, pHLuorin cytosolic pH fluorescence. response, % at 10 µM; in the data active means response mostly above about 7.3%, no sharp cut-off; inactive means mostly below about 5.4%; further: actives read high
ADAM10 inh: inhibits human ADAM10; recombinant ADAM10, EDANS/DABCYL FRET peptide cleavage, 3 h; inhibition, % at 7 µM; hit rate 0.62% among 370,000; AID 720582;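 active means inhibition above a per-campaign cutoff equal to the mean of compounds falling between control-based bounds plus 3 SD, cut at about 20% in these data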;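 further: 0% = DMSO wells while the 100% control is not disclosed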
Target sequence (O14672 214-748 limits assumed): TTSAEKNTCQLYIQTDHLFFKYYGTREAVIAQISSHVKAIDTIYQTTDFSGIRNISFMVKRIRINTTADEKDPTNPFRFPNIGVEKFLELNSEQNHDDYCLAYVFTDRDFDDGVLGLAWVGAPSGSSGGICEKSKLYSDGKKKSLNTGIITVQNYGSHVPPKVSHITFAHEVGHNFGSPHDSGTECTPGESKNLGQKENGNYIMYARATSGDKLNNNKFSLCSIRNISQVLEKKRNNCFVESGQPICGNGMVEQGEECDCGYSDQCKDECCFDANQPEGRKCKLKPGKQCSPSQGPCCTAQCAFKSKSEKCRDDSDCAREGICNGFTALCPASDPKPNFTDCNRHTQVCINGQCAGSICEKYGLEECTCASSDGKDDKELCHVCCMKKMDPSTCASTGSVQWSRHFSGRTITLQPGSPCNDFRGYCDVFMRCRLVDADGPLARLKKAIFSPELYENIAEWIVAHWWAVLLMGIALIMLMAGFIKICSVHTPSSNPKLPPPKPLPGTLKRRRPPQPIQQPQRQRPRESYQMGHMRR
Lipid droplet: modulators of hepatic lipid droplet formation | AML12 mouse hepatocytes, oleate lipid droplets, BODIPY imaging | inhibition, % at 6.5 µM | hit rate 0.4% among 240,000;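 active means lipid droplet intensity inhibited by at least 50%, with more than 500 cells counted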
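System: AML12 hepatocytes (mouse). Probe or stimulus: oleic acid at 100 µM to induce lipid droplet formation. Times: overnight treatment with compound plus oleate. Detection: Image-based BODIPY and DAPI two-channel analysis. Evaluation: percent inhibition of filter-corrected integrated lipid droplet intensity per well.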
MPTP block: permeability transition pore inhibition. isolated mouse mitochondria, Ca2+ swelling absorbance, 30 min. inhibition, % at 10 µM. hit rate 1.4% among 360,000. AID 602449;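 active means inhibition of 50% or more, scaled per plate between neutral and stimulator controls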;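 further: 0% = DMSO wells given calcium and 100% = 1 mM EGTA wells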
ADAM10 confirm: human ADAM10 inhibition, confirmation; ADAM10 QFRET peptide cleavage, EDANS fluorescence; shares compounds with ADAM10 inh; inhibition, % at 6.95 µM; hit rate 1% among 2,100;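 active means inhibition above about 20% chosen separately for each screening run, limit read from the data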;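 further: 0% = DMSO wells and 100% = marimastat wells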
ADAM17 counter: counter-screen for ADAM10 exosite inhibitors: inhibitors of human ADAM17. shares compounds with ADAM10 inh. ADAM17 QFRET peptide cleavage, EDANS fluorescence. inhibition, % at 6.95 µM. hit rate 0.5% among 2,100. AID 743214;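 active means mean triplicate inhibition above the solvent-only control wells' mean plus 3 SD, cut at about 12% in these data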;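 further: 0% = DMSO wells and 100% = marimastat wells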
ADAM10 ctr: counter-screen for ADAM17 exosite inhibitors: inhibitors of human ADAM10; shares compounds with ADAM17 inh; recombinant ADAM10, EDANS/DABCYL FRET peptide cleavage, 3 h; inhibition, % at 6.95 µM; hit rate 47% among 2,900;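 active means mean inhibition over the triplicate runs exceeds the activity threshold set in the earlier primary screen, cut at about 20% in these data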;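 further: 0% = DMSO wells and 100% = marimastat wells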
ADAM17 confirm: confirmation of inhibitors of human ADAM17 | shares compounds with ADAM17 inh | recombinant ADAM17, EDANS/DABCYL QFRET peptide cleavage | inhibition, % at 6.95 µM | hit rate 65% among 2,900;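 active means mean inhibition across replicates above the hit cutoff set in the primary screen, cut at about 8.5% in these data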;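 further: 0% = DMSO wells and 100% = marimastat wells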
Starred values were filed as active, the others as inactive; . = no result given. Most compounds without a hit are left out; they make up all but 3.1% or so of the library.

SMILES	aDG glyco act	ADAM17 inh	V-ATPase pH	ADAM10 inh	Lipid droplet	MPTP block	ADAM10 confirm	ADAM17 counter	ADAM10 ctr	ADAM17 confirm
CCCCN(C)C(=O)CNc1nnnn1-c1ccccc1	.	-1	.	1	.	.	.	.	.	.
CN1CCNC(=O)C1CC(=O)O (stereo unspecified)	0	1	-3	3	.	1	.	.	.	.
CC(C)(C)OC(=O)[C@H](Cc1ccccc1)NC(=O)c1nc[nH]c1C(=O)NC1CCN(C(=O)OC(C)(C)C)CC1	1	11*	-2	24*	-7	-1	5	1	50*	23*
Cc1nn(-c2ccccc2)c(N)c1Sc1ccc([N+](=O)[O-])cc1	0	3	4	4	-19	1	.	.	.	.
COc1ccc(/C=N/NC(=S)Nc2cc(C(F)(F)F)ccc2Cl)cc1	0	0	0	7	-48	0	.	.	.	.
CN(CC(=O)Nc1cccc(F)c1)C(=O)c1cccc(S(=O)(=O)N2CCN(c3ccc(F)cc3)CC2)c1	2	15*	8	20*	.	1	3	1	23*	10*
COC(=O)[C@]12C[C@H](CC(=O)N3CCN(C(=O)c4ccco4)CC3)C(=O)N(Cc3ccc(Cl)cc3Cl)C1=C[C@H](C(C)(C)C)O[C@@H]2C	.	4	.	11	.	.	.	.	.	.
CC(C)(N[C@@H](Cc1c[nH]c2ccccc12)C(=O)NCC(c1ccccc1)c1ccccc1)C(=O)NC1CCCCC1	.	9.9*	.	21*	.	.	8	3	40*	19*
Cc1ccccc1CN1CCCCC(NC(=O)c2cccc(C(F)(F)F)c2)C1=O (stereo unspecified)	.	2	.	5	.	.	.	.	.	.
C=CCC[C@@H](Cc1ccc(F)cc1)C(=O)OC[C@@H](Cc1c[nH]c2ccccc12)NC(=O)[C@H](CC=C)CC(=O)N(CCO)Cc1ccccc1	0	17*	-1	40*	.	-1	13	3	69*	26*
Cc1csc(SCC(=O)Nc2nc(-c3ccccc3)cs2)n1	0	12*	8	22*	0	0	0	1	19	14*
O=C(CCN1CCOCC1)c1ccccc1	0	4	2	-5	19	0	.	.	.	.
CCOC(=O)c1ccc(NC(=O)C2CCCN(S(=O)(=O)c3ccc(F)cc3)C2)cc1 (stereo unspecified)	0	8.8*	-2	25*	4	-4	1	1	17	13*
Cc1ccc2nc(-c3ccc(NC(=O)CSc4nnc(-c5ccccc5)n4Cc4ccco4)cc3)sc2c1	.	-57	.	-186	.	.	.	.	.	.
O=C(Nc1ccc(F)cc1)OCc1cn(Cc2cc(F)cc(F)c2)nn1	.	1	.	6	.	.	.	.	.	.
COc1cccc(NC(=O)N2CCc3nc(NCc4cccc(Oc5ccccc5)c4)ncc3C2)c1	1	-12	.	-47	.	2	.	.	.	.
Cc1cc(C)cc(NC(=O)C(OC(=O)c2cccs2)c2ccccc2)c1 (stereo unspecified)	0	11*	-3	21*	-16	-10	5	2	11	8
COc1cccc(NC(=S)N(Cc2ccccn2)Cc2ccccc2Cl)c1	0	9.3*	2	22*	-14	-1	2	2	24*	13*
O=S(Cc1cc(Oc2ccccc2)nc(-c2ccccc2)n1)c1ccccc1 (stereo unspecified)	0	11*	1	26*	.	-3	3	1	10	7
CC(C)(C)CCNc1nc(-c2ccccn2)nnc1-c1ccccc1	.	-3	.	-3	.	.	.	.	.	.
O=C(NCC(c1ccccc1)c1ccccc1)[C@H](Cc1c[nH]c2ccccc12)NC1(C(=O)NC2CCCCC2)CCC1	.	14*	.	24*	.	.	7	2	34*	24*
CCOC(=O)c1csc(NC(=O)C2CCCN(S(=O)(=O)c3ccc(C)cc3)C2)n1 (stereo unspecified)	.	3	.	1	.	.	.	.	.	.
CCCC1CCC2(CCC(=O)N2CCO)CC1 (stereo unspecified)	.	0	.	-1	.	.	.	.	.	.
COC(=O)[C@]12C[C@H](CC(=O)N3CCSCC3)C(=O)N(Cc3cccc4ccccc34)C1=C[C@H](C(C)C)O[C@@H]2C1CC1	.	6	.	13	.	.	.	.	.	.
CC(C)C[C@H](NC(=O)c1nc[nH]c1C(=O)NC1CCN(C(=O)OC(C)(C)C)CC1)C(=O)OCc1ccccc1	0	16*	-2	37*	-1	0	9	3	29*	16*
SMILES	aDG glyco act	ADAM17 inh	V-ATPase pH	ADAM10 inh	Lipid droplet	MPTP block	ADAM10 confirm	ADAM17 counter	ADAM10 ctr	ADAM17 confirm
COC[C@@H]1CCCN1c1cccc2c1S(=O)(=O)N1CC[C@H](C1)O2	.	-2	.	-6	.	.	.	.	.	.
C=CCC[C@H](Cc1ccc(F)cc1)C(=O)OC[C@H](Cc1c[nH]c2ccccc12)NC(=O)[C@@H](CC=C)CC(=O)N[C@H](CO)Cc1ccccc1	2	12*	0	30*	.	-1	13	3	38*	22*
O=S(=O)(c1ccccc1)N1CCc2ccccc2C1	0	-1	-3	0	4	-2	.	.	.	.
C=CCC[C@@H](Cc1ccc(F)cc1)C(=O)OC[C@@H]1CCCN1C(=O)[C@H](CC=C)CC(=O)N[C@H](CO)Cc1ccccc1	0	9.4*	2	27*	.	1	0	0	28*	12*
NC(N)=N/N=C/c1cccc([N+](=O)[O-])c1O	1	0	.	-3	1	0	.	.	.	.
COC(=O)[C@]12C[C@H](CC(=O)NCc3cccc(C(F)(F)F)c3)C(=O)N(Cc3ccco3)C1=C[C@H](C(C)C)O[C@@H]2C1CC1	.	12*	.	24*	.	.	2	2	49*	24*
CC[C@@]1(c2ccc(C)cc2)C(=O)N(C(=O)OC(C)C)N1C(=O)OC(C)C	.	5	.	4	.	.	.	.	.	.
Clc1cccc(NCc2nnc(SCc3ccc(Cl)cc3Cl)o2)c1	0	9.3*	-4	31*	-38	-18	4	2	20	14*
CC(C)(C)OC(=O)N1CCC(N[C@@H](Cc2c[nH]c3ccccc23)C(=O)NCCc2c[nH]c3ccccc23)(C(=O)NC2CCCCC2)CC1	.	9.2*	.	26*	.	.	9	2	29*	15*
COc1c(Cl)cc(Cl)cc1CNCCNCC(C)O (stereo unspecified)	0	-1	0	1	.	-1	.	.	.	.
Nc1cccc(Nc2nc(OC(C(F)(F)F)C(F)(F)F)nc(OC(C(F)(F)F)C(F)(F)F)n2)c1	0	27*	-3	58*	.	20	0	0	60*	30*
